The text below walks through data of ChEMBL document CHEMBL1140342, “Antitumor activity of C-methyl-beta-D-ribofuranosyladenine nucleoside ribonucleotide reductase inhibitors” (J Med Chem, 2005).

Type in all cases: functional, cell-based
One assay concerns HT-29. The experiment in a line: In vitro inhibitory activity against human colon carcinoma HT-29 cell line. Summed up:
(§1)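 Cells kept in 10% FBS medium, RPMI 1640 for K562/K562IU and MEM alpha for HT-29/MCF-7; adherent lines trypsinized to single-cell suspension. Log-phase cells seeded at about 50 000 cells/mL, acclimatized 24 h, then exposed to compound dilutions (up to 100 μM) in triplicate for 48 h at 37 °C, 5% CO2. MTS/PMS tetrazolium reduction 3 h, A490; IC50 = concentration giving 50% growth inhibition.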

A further assay has as its system MCF7. The experiment in a line: In vitro inhibitory activity against human breast carcinoma MCF-7 cell line. Summed up: as §1
Assay [1] deals with K562. As to the kind of experiment: In vitro inhibitory activity against human myelogenous leukemia K562 cell line. The method in brief:
as §1

In assay [2] the test system is K562. The experiment in a line: In vitro inhibitory activity against human leukemia K562IU cell line. Summed up: as §1

Broadly, the IC50 is the concentration needed to halve the response being measured. A low value points to greater potency in that assay. On to `C[C@]1(O)C(n2cnc3c(N)nc(Cl)nc32)O[C@H](CO)[C@H]1O` (stereo partly drawn), for which the IC50 in the assay with HT-29, in the assay on MCF7, in the assay with K562 [1] and in the assay with K562 [2] was above 100 µM throughout.
Consider `C[C@]1(O)C(O)C(n2cnc3c(NC4CC4)ncnc32)O[C@@H]1CO` (single isomer, unassigned), for which the IC50 was above 100 µM in the assay with HT-29, above 100 µM with MCF7, 73 µM in the assay on K562 [1] and above 100 µM with K562 [2].
For `C[C@]1(O)C(O)C(n2cnc3c(N)nc(Cl)nc32)O[C@@H]1CO` (single isomer, unassigned), the IC50 in the assay with HT-29, in the assay with MCF7, with K562 [1] and with K562 [2] was above 100 µM throughout.
In the case of `CNc1ncnc2c1ncn2[C@@H]1O[C@H](CO)[C@@H](O)C1O` (single isomer, unassigned), the IC50 with HT-29, in the assay with MCF7, in the assay with K562 [1] and in the assay with K562 [2] was above 100 µM throughout.
In the case of `C[C@@]1(n2cnc3c(N)ncnc32)O[C@H](CO)[C@@H](O)C1O` (single isomer, unassigned), the IC50 was above 100 µM in the assay with HT-29, above 100 µM in the assay on MCF7, 53 µM in the assay on K562 [1] and above 100 µM in the assay with K562 [2].
For the compound `CNc1ncnc2c1ncn2C1O[C@H](CO)[C@@](C)(O)C1O` (single isomer, unassigned), the IC50 in the assay with HT-29 stood at 74.3 µM; in the assay with MCF7, 68.1 µM; in the assay with K562 [1] it was 43.9 µM; with K562 [2] it was 93.8 µM.
Consider `C[C@]1(O)C(n2cnc3c(NC4CC4)ncnc32)O[C@H](CO)[C@H]1O` (stereo partly drawn), for which the IC50 in the assay with HT-29, in the assay with MCF7, in the assay on K562 [1] and with K562 [2] was above 100 µM each time.
As to `CNc1ncnc2c1ncn2C1O[C@H](CO)[C@@H](O)[C@@]1(C)O` (stereo partly drawn), the IC50 in the assay with HT-29, with MCF7, in the assay with K562 [1] and in the assay with K562 [2] was above 100 µM throughout.
Turning to `OC[C@H]1O[C@@H](n2cnc3c(NC4CC4)ncnc32)C(O)[C@@H]1O` (single isomer, unassigned), the IC50 in the assay with HT-29 is above 100 µM; with MCF7 it was 93.4 µM; in the assay with K562 [1], above 100 µM; in the assay with K562 [2], above 100 µM.
With `C[C@@]1(O)[C@H](O)[C@@H](CO)O[C@H]1n1cnc2c(N)ncnc21`, the IC50 with HT-29 is above 100 µM; in the assay with MCF7 it was above 100 µM; in the assay on K562 [1], 16 µM; with K562 [2] it was above 100 µM.
As to `Nc1nc(Cl)nc2c1ncn2[C@@H]1O[C@H](CO)[C@@H](O)C1O` (single isomer, unassigned), the IC50 in the assay on HT-29 was determined as 85.6 µM; in the assay on MCF7, 72.6 µM; in the assay with K562 [1], 15.4 µM; in the assay with K562 [2], 19.5 µM.
The corresponding values for `C[C@]1(O)C(O)[C@H](n2cnc3c(N)ncnc32)O[C@@H]1CO` (single isomer, unassigned) are 23.2 µM, 17.5 µM, 18.2 µM and 38.3 µM.
